“And” between values parts separate entries of the source, which are not always exact repeats. Equal values may be shown once.
How the values were obtained:
HEK-293T = assay: Multiplex assay against HEK293T; format: toxicity, cell-based; details: human, number of replicates 2
Summary of the method: (§1)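 Live cells were stained at seeding with Hoechst33342, BioTracker Green Microtubule Cytoskeleton Dye, MitoTracker Red and Annexin V Alexa Fluor 680. Following compound addition, they were imaged on a CQ1 microscope at 37°C and 5% CO2 and gated by CellPathfinder machine learning into Hoechst high-intensity objects or normal cells, with normal cells split into healthy, pyknosed or fragmented nuclei and pyknosed cells into mitotic or apoptotic. Tubulin, mitochondrial-mass and membrane-permeability phenotypes are per cents of healthy-nucleus cells.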

Fibroblast = assay: Multiplex assay against human fibroblast; format: toxicity, cell-based; details: number of replicates 2; summary of the method: as §1
[1] = 12 h, 1 µM, compound concentration 1 uM
[2] = 12 h, 10 µM, compound concentration 10 uM
[3] = 24 h, 1 µM, compound concentration 1 uM
[4] = 24 h, 10 µM, compound concentration 10 uM
[5] = 48 h, 1 µM, compound concentration 1 uM
[6] = 48 h, 10 µM, compound concentration 10 uM

## Cc1onc(-c2ccccc2Cl)c1C(=O)N(C)c1ccc(Cl)cc1
HEK-293T; [1]
  Population Apoptotic (%): 39% and 47%
  Population Fragmented Nuclei (%): 2% and 5%
  Population Healthy Nuclei (%): 80% and 83%
  Population Hoechst High Intensity Objects (%): 6%
  Population Membrane Permeable-Phenotype (%): 2% and 1%
  Population Mitochondria Different-Phenotype (%): 18% and 15%
  Population Mitotic Cells (%): 60% and 52%
  Population Normal (%): 93%
  Population Pyknosed Nuclei (%): 16% and 11%
  Population Tubulin-Different-Phenotype (%): 47% and 44%
  Total Cell Count: 587 and 613
HEK-293T; [2]
  Population Apoptotic (%): 50%
  Population Fragmented Nuclei (%): 3%
  Population Healthy Nuclei (%): 81% and 84%
  Population Hoechst High Intensity Objects (%): 5% and 7%
  Population Membrane Permeable-Phenotype (%): 4% and 1%
  Population Mitochondria Different-Phenotype (%): 26% and 20%
  Population Mitotic Cells (%): 50% and 49%
  Population Normal (%): 94% and 92%
  Population Pyknosed Nuclei (%): 15% and 11%
  Population Tubulin-Different-Phenotype (%): 77% and 55%
  Total Cell Count: 575 and 625
HEK-293T; [3]
  Population Apoptotic (%): 44% and 42%
  Population Fragmented Nuclei (%): 7%
  Population Healthy Nuclei (%): 83% and 86%
  Population Hoechst High Intensity Objects (%): 6% and 8%
  Population Membrane Permeable-Phenotype (%): 2%
  Population Mitochondria Different-Phenotype (%): 4% and 5%
  Population Mitotic Cells (%): 55% and 57%
  Population Normal (%): 93% and 91%
  Population Pyknosed Nuclei (%): 9% and 6%
  Population Tubulin-Different-Phenotype (%): 22%
  Total Cell Count: 896 and 976
HEK-293T; [4]
  Population Apoptotic (%): 36% and 23%
  Population Fragmented Nuclei (%): 5% and 6%
  Population Healthy Nuclei (%): 84% and 85%
  Population Hoechst High Intensity Objects (%): 5% and 8%
  Population Membrane Permeable-Phenotype (%): 4%
  Population Mitochondria Different-Phenotype (%): 14% and 5%
  Population Mitotic Cells (%): 63% and 76%
  Population Normal (%): 94% and 91%
  Population Pyknosed Nuclei (%): 9% and 7%
  Population Tubulin-Different-Phenotype (%): 51% and 30%
  Total Cell Count: 757 and 965
HEK-293T; [5]
  Population Apoptotic (%): 12% and 17%
  Population Fragmented Nuclei (%): 11% and 9%
  Population Healthy Nuclei (%): 84% and 87%
  Population Hoechst High Intensity Objects (%): 8%
  Population Membrane Permeable-Phenotype (%): 4%
  Population Mitochondria Different-Phenotype (%): 1% and 0%
  Population Mitotic Cells (%): 87% and 82%
  Population Normal (%): 91%
  Population Pyknosed Nuclei (%): 3% and 2%
  Population Tubulin-Different-Phenotype (%): 8% and 11%
  Total Cell Count: 2361 and 2103
HEK-293T; [6]
  Population Apoptotic (%): 25% and 17%
  Population Fragmented Nuclei (%): 11% and 14%
  Population Healthy Nuclei (%): 84% and 82%
  Population Hoechst High Intensity Objects (%): 8%
  Population Membrane Permeable-Phenotype (%): 6%
  Population Mitochondria Different-Phenotype (%): 2% and 0%
  Population Mitotic Cells (%): 75% and 82%
  Population Normal (%): 91%
  Population Pyknosed Nuclei (%): 4% and 2%
  Population Tubulin-Different-Phenotype (%): 33% and 16%
  Total Cell Count: 1552 and 2354
Fibroblast; [1]
  Population Apoptotic (%): 35%
  Population Fragmented Nuclei (%): 11% and 12%
  Population Healthy Nuclei (%): 66% and 69%
  Population Hoechst High Intensity Objects (%): 0%
  Population Membrane Permeable-Phenotype (%): 6% and 8%
  Population Mitochondria Different-Phenotype (%): 0%
  Population Mitotic Cells (%): 64%
  Population Normal (%): 100%
  Population Pyknosed Nuclei (%): 22% and 18%
  Population Tubulin-Different-Phenotype (%): 16% and 12%
  Total Cell Count: 167 and 197
Fibroblast; [2]
  Population Apoptotic (%): 36% and 47%
  Population Fragmented Nuclei (%): 8%
  Population Healthy Nuclei (%): 67% and 72%
  Population Hoechst High Intensity Objects (%): 0%
  Population Membrane Permeable-Phenotype (%): 8% and 11%
  Population Mitochondria Different-Phenotype (%): 2%
  Population Mitotic Cells (%): 63% and 52%
  Population Normal (%): 100%
  Population Pyknosed Nuclei (%): 24% and 18%
  Population Tubulin-Different-Phenotype (%): 18% and 15%
  Total Cell Count: 185 and 192
Fibroblast; [3]
  Population Apoptotic (%): 44% and 31%
  Population Fragmented Nuclei (%): 8% and 13%
  Population Healthy Nuclei (%): 66% and 64%
